Compound activity as filed in PubChem BioAssay.
PGC1a acetyl inh – lowers PGC1a acetylation signal in U2OS cells. AlphaScreen anti-acetyl-lysine; with virally co-expressed GCN5 acetyltransferase. inhibition, % at 15.6 µM. 350,000 tested, 0.17% active;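 active means every replicate shows inhibition of at least 40%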
Rtt109 HAT inh – blocks Candida albicans Rtt109/Vps75 acetyltransferase activity | Q5AAJ8 | purified Rtt109/Vps75, ThioGlo CoA-SH fluorescence, 4 h | inhibition, % at 34.9 µM | 330,000 tested, 0.16% active | AID 540336;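 active means inhibition of at least 50% in every replicate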
Target sequence (Q5AAJ8 whole entry, looked up): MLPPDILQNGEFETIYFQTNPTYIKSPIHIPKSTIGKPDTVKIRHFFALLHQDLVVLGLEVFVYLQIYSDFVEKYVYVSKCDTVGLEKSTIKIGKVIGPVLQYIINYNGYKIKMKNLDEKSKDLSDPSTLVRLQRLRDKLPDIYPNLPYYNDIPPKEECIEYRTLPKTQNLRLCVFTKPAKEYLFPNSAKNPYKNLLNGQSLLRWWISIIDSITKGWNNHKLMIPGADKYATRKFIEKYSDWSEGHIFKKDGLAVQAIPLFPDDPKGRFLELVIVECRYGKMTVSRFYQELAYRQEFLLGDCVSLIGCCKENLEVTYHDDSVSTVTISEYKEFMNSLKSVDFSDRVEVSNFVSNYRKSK
ERAP1 inh – inhibitors of human ERAP1 aminopeptidase. Q9NZ08. recombinant ERAP1, Leu-AMC fluorescence, 60 min. inhibition, % at 10.7 µM. 340,000 tested, 0.15% active;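 active means mean replicate inhibition of at least 30%, or all replicates individually reaching that 30% level; inactive means mean below 30% and not every replicate reaching it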
C2C12 statin – protects C2C12 myotubes from simvastatin toxicity; ATP luminescence, 48 h; scaled: DMSO 0, geranylgeraniol control 100; 330,000 tested, 0.78% active; AID 602340; rescue of ATP level, % at 7.49 µM;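 active means mean ATP rescue above about 67%, or every replicate alone reaching that limit, limit read from the data, passing the limit was not always enough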;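 further: myotubes were challenged with 10 µM simvastatin during compound exposure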
S100A4 MyoIIA – S100A4-myosin IIA interaction inhibition | AID 652163 | 360,000 tested, 0.14% active | P26447 | S100A4/TAMRA-MyoIIA peptide fluorescence polarization | inhibition, % at 10.7 µM;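 active means mean inhibition of at least 70% across replicates, with every replicate also reaching that level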
Target sequence (P26447 whole entry, looked up): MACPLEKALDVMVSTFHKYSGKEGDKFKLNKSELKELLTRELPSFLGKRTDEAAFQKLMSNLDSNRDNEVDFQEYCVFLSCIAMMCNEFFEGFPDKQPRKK
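assay system = human S100A4 monomer with TAMRA-labelled myosin IIA peptide | also added = labelled myosin peptide probe, 5 nM | incubation = 5 min between mix addition and reading | control set = DMSO and TFP controls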
A number is an active result; ! = not active in a repeat. Hits are enriched below; roughly 0.98% of the tested compounds scored in any of these assays.

Screening CC1CCN(Cc2cc(=O)oc3cc(O)c(Cl)cc23)CC1 returned PGC1a acetyl inh inactive, Rtt109 HAT inh inactive, ERAP1 inh 60, C2C12 statin inactive and S100A4 MyoIIA inactive.
C[C@@H]1CN([C@H](C)CO)C(=O)Cc2cc(NS(=O)(=O)c3cn(C)cn3)ccc2O[C@H]1CN(C)Cc1ccc2c(c1)OCO2 was read as PGC1a acetyl inh inactive and C2C12 statin inactive.
Cc1ccc(NC(=O)CC2COc3ccccc3O2)cc1 (stereo not drawn) was read as PGC1a acetyl inh inactive, Rtt109 HAT inh inactive and C2C12 statin 113.
Screening O=C(Nc1ccc(S(=O)(=O)Nc2ccccn2)cc1)c1cccc(Br)c1 returned PGC1a acetyl inh inactive, Rtt109 HAT inh inactive, ERAP1 inh inactive, C2C12 statin inactive and S100A4 MyoIIA inactive.
Screening CCN1/C(=C/c2ccc3cc(C)ccc3[n+]2CC)Sc2cc(C)ccc21 returned Rtt109 HAT inh 82, ERAP1 inh inactive, C2C12 statin inactive and S100A4 MyoIIA inactive.
`C=CCn1c(COc2ccc(Cl)cc2)nnc1SCC(=O)c1c(N)n(C)c(=O)n(C)c1=O` gave PGC1a acetyl inh inactive, Rtt109 HAT inh inactive, ERAP1 inh inactive, C2C12 statin 101 and S100A4 MyoIIA inactive.
`CC(Cc1ccccc1)N/C=C1\CC(=O)NC1=O` (stereo not drawn) gave PGC1a acetyl inh inactive, Rtt109 HAT inh inactive and C2C12 statin 80.
`CN(C)CC(C(=O)c1ccccc1)c1ccccc1` (stereo not drawn) gave PGC1a acetyl inh 139, Rtt109 HAT inh inactive and C2C12 statin inactive.
`COc1ccccc1NC(=O)/C=C1\NC(=O)CS1` gave Rtt109 HAT inh inactive, ERAP1 inh inactive, C2C12 statin inactive and S100A4 MyoIIA inactive.
For C/C=C/c1ccc([C@H]2[C@@H](CO)N(C(C)=O)[C@@H]2CN(CCC)C(C)=O)cc1 the results were PGC1a acetyl inh inactive and C2C12 statin inactive.
C[C@H](CO)N1C[C@H](C)[C@H](CN(C)Cc2ccc(C(=O)Nc3ccccc3N)cc2)Oc2ccc(NC(=O)Nc3cccc4ccccc34)cc2CC1=O was read as PGC1a acetyl inh inactive, ERAP1 inh inactive, C2C12 statin 240 and S100A4 MyoIIA inactive.
Cc1noc(C)c1NC(=O)Nc1ccc2c(c1)CC(=O)N([C@H](C)CO)C[C@H](C)[C@@H](CN(C)Cc1ccc(Oc3ccccc3)cc1)O2 was read as PGC1a acetyl inh inactive and C2C12 statin 103.
`CCC(=O)Nc1ccc2c(c1)C(=O)N(C)C[C@@H](OC)[C@H](C)CN(C(=O)c1ccc(F)cc1)[C@@H](C)CO2` gave PGC1a acetyl inh inactive, ERAP1 inh inactive, C2C12 statin inactive and S100A4 MyoIIA inactive.
For CCNC(=O)C[C@@H]1CC[C@@H]2[C@H](COc3ccc(NC(=O)Nc4ccccc4F)cc3C(=O)N2C)O1 the results were PGC1a acetyl inh inactive, ERAP1 inh inactive, C2C12 statin inactive and S100A4 MyoIIA inactive.
`COc1cc2c(N3CCOCC3)cc(O)c(CC(=O)Nc3ccccc3)c2cc1OC` gave PGC1a acetyl inh inactive, Rtt109 HAT inh inactive and C2C12 statin 114.7.
For O=[N+]([O-])c1ccc(Sc2cccc3cccnc23)c([N+](=O)[O-])c1 the results were PGC1a acetyl inh inactive, Rtt109 HAT inh inactive, ERAP1 inh inactive, C2C12 statin 73 and S100A4 MyoIIA inactive.
`C[C@H](CO)N1C[C@H](C)[C@@H](CN(C)Cc2ccc(C(F)(F)F)cc2)Oc2ccc(NC(=O)C3CCCCC3)cc2CC1=O` gave PGC1a acetyl inh inactive, ERAP1 inh inactive, C2C12 statin 71 and S100A4 MyoIIA inactive.
CCS(=O)(=O)N1CCC(C(=O)NCCCN2CCC(Cc3ccccc3)CC2)CC1 was read as PGC1a acetyl inh inactive, Rtt109 HAT inh inactive and C2C12 statin inactive.
For C[C@@H]1CN([C@H](C)CO)C(=O)c2cccc(NC(=O)c3ccc(-c4nccs4)cc3)c2O[C@@H]1CN(C)C(=O)Nc1ccc(F)cc1 the results were PGC1a acetyl inh inactive, ERAP1 inh inactive, C2C12 statin 87.2 and S100A4 MyoIIA inactive.
`C[C@H]1CN([C@@H](C)CO)C(=O)c2cc(NS(C)(=O)=O)ccc2O[C@H]1CN(C)CC1CC1` gave PGC1a acetyl inh inactive, ERAP1 inh inactive, C2C12 statin inactive and S100A4 MyoIIA inactive.
COc1ccc(S(=O)(=O)Nc2ccc3c(c2)C(=O)N([C@@H](C)CO)C[C@H](C)[C@H](CN(C)Cc2ccc(Cl)c(Cl)c2)OCCCC[C@@H](C)O3)cc1 was read as PGC1a acetyl inh inactive and C2C12 statin inactive.
C[C@@H]1CN([C@@H](C)CO)C(=O)Cc2cc(NC(=O)C3CCCCC3)ccc2O[C@H]1CN(C)Cc1ccc(Oc2ccccc2)cc1 was read as PGC1a acetyl inh inactive, ERAP1 inh inactive, C2C12 statin 88 and S100A4 MyoIIA inactive.
`O=C(NCc1ccc(F)cc1)[C@@H]1[C@@H](CO)[C@@H]2Cn3c(cccc3=O)[C@@H]2N1C(=O)C1CC1` gave ERAP1 inh inactive, C2C12 statin inactive and S100A4 MyoIIA inactive.
COCc1cc(C)nc(Sc2nc3c(c(=O)n(C)c(=O)n3C)n2C)c1C#N was read as PGC1a acetyl inh inactive, Rtt109 HAT inh inactive, ERAP1 inh 31.5, C2C12 statin inactive and S100A4 MyoIIA inactive.
Screening CCn1c(Cl)c(C=O)s/c1=N\S(=O)(=O)c1ccccc1 returned PGC1a acetyl inh 78.1, Rtt109 HAT inh inactive, ERAP1 inh inactive, C2C12 statin inactive and S100A4 MyoIIA inactive.
Screening O=C(C=C1SCCS1)/C=C/c1ccco1 returned PGC1a acetyl inh inactive and Rtt109 HAT inh inactive.
Screening C[C@H]1CN([C@@H](C)CO)C(=O)c2cccc(NS(C)(=O)=O)c2O[C@@H]1CN(C)CC1CC1 returned PGC1a acetyl inh inactive, ERAP1 inh inactive, C2C12 statin inactive and S100A4 MyoIIA inactive.
Cc1nc2c3ccccc3nc(SCC(=O)c3ccc(Cl)cc3)n2n1 was read as PGC1a acetyl inh inactive, Rtt109 HAT inh inactive and C2C12 statin inactive.
For CC(C)NC(=O)N1C[C@@H]2[C@H](c3ccccc31)[C@@H](CO)N2C(=O)Nc1cccc(F)c1 the results were PGC1a acetyl inh inactive, ERAP1 inh inactive, C2C12 statin inactive and S100A4 MyoIIA inactive.
